# Measurements from ChEMBL document CHEMBL1138799, “4-benzyl- and 4-benzoyl-3-dimethylaminopyridin-2(1H)-ones, a new family of potent anti-HIV agents: optimization and in vitro evaluation against clinically important HIV mutant strains” (J Med Chem, 2004).
# pIC50: −log10 of the molar value.
# Tests used:
# [1] = system: Human immunodeficiency virus 1; test: Selectivity index of cytotoxic activity (CC50) to inhibitory activity (IC50) relative to LAI cell line; format: functional
# How it was run: (§1)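 MT4 human T-lymphoblastoid cells were grown in RPMI 1640 with 10% fetal calf serum and antibiotics at 37 °C and 5% CO2. A compound concentration series was combined with HIV-1 LAI at 200 CCID50/well and 30 000 cells/well. Mock-infected cultures with the same concentrations were run in parallel to measure cytotoxicity. After 5 days, cell viability was read by MTT colorimetry. EC50 is the concentration giving 50% infection versus the drug-free control.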
# [2] = system: Human immunodeficiency virus 1; test: Inhibitory activity against HIV-1 double mutants strain 227L and 106A; format: functional, organism-based
# How it was run: (§2)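 Mutant HIV-1 made by recombining mutant PR-RT sequence into a PR-RT-deleted HXB2 proviral clone. Serial compound concentrations plated, then virus (200 CCID50/well) and MT4 cells (30 000 cells/well; RPMI 1640, 10% FCS) added; 5 days at 37 °C, 5% CO2; viability read by MTT. EC50 = concentration giving 50% infection versus drug-free control; mock-infected cultures run in parallel for toxicity.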
# [3] = system: Human immunodeficiency virus 1; test: Inhibitory activity against HIV-1 double mutants strain 101E and 103N; format: functional, organism-based; how it was run: as §2
# [4] = system: Human immunodeficiency virus 1; test: Inhibitory activity against wild type HIV-1 LAI cell line; format: functional, organism-based; conditions: Human immunodeficiency virus 1, LAI; how it was run: as §1
# [5] = system: Human immunodeficiency virus 1; test: Inhibitory activity against HIV-1 mutant strain 181C; format: functional, organism-based; how it was run: as §2
# [6] = system: Human immunodeficiency virus 1; test: Inhibitory activity against HIV-1 mutant strain 101E; format: functional, organism-based; how it was run: as §2
# [7] = system: Human immunodeficiency virus 1; test: Inhibitory activity against HIV-1 mutant strain 100I; format: functional, organism-based; how it was run: as §2
# [8] = system: Human immunodeficiency virus 1; test: Inhibitory activity against HIV-1 mutant strain 227C; format: functional, organism-based; how it was run: as §2
# [9] = system: Human immunodeficiency virus 1; test: Inhibitory activity against HIV-1 mutant strain 179E; format: functional, organism-based; how it was run: as §2
# [10] = system: Human immunodeficiency virus 1; test: Inhibitory activity against HIV-1 double mutants strain 103N and 181C; format: functional, organism-based; how it was run: as §2
# [11] = system: Human immunodeficiency virus 1; test: Inhibitory activity against HIV-1 mutant strain 138K; format: functional, organism-based; how it was run: as §2
# [12] = system: Human immunodeficiency virus 1; test: Inhibitory activity against HIV-1 mutant strain 188L; format: functional, organism-based; how it was run: as §2
# [13] = system: Human immunodeficiency virus 1; test: Inhibitory activity against HIV-1 double mutants strain 100I and 103N; format: functional, organism-based; how it was run: as §2
# [14] = system: Human immunodeficiency virus 1; test: Inhibitory activity against HIV-1 mutant strain 190S; format: functional, organism-based; how it was run: as §2
# [15] = system: Human immunodeficiency virus 1; test: Inhibitory activity against HIV-1 mutant strain 103N; format: functional, organism-based; how it was run: as §2
# [16] = system: Human immunodeficiency virus 1; test: Inhibitory activity against HIV-1 mutant strain 190A; format: functional, organism-based; how it was run: as §2
# [17] = system: Human immunodeficiency virus 1; test: Inhibitory activity against HIV-1 mutant strain 106A; format: functional, organism-based; how it was run: as §2
SMILES,Selectivity index [1],pIC50 [2],pIC50 [3],pIC50 [4],pIC50 [5],pIC50 [6],pIC50 [7],pIC50 [8],pIC50 [9],pIC50 [10],pIC50 [11],pIC50 [12],pIC50 [13],pIC50 [14],pIC50 [15],pIC50 [16],pIC50 [17]
CCc1c(C)nc(O)c(N(C)C)c1C(=O)c1cccc(C#N)c1,6310,7.30,7.70,8.70,7.40,8.15,8.00,6.66,8.40,6.96,8.40,6.41,7.52,8.70,8.22,8.30,–
CCc1c(C)nc(O)c(N(C)C)c1C(=O)c1cccc(/C=C/C#N)c1,10000,6.00,8.00,9.00,8.00,8.10,8.22,6.10,9.00,7.40,8.30,6.82,7.70,8.22,8.70,8.22,8.70
O=C1Nc2ccc(Cl)cc2[C@@](C#CC2CC2)(C(F)(F)F)O1 [EFAVIRENZ],–,7.70,6.82,–,8.70,8.22,7.40,6.82,8.30,7.40,8.70,6.82,5.00,6.60,7.40,8.00,7.40
CCc1c(C)nc(O)c(N(C)C)c1Cc1cccc(Br)c1,25100,–,–,8.40,8.22,–,–,–,–,–,–,5.60,–,–,7.00,–,–
CCc1c(C)nc(O)c(N(C)C)c1C(=O)c1cccc(/C(C)=C(\C)C#N)c1,1580,–,–,8.22,6.92,–,–,–,–,–,–,5.80,–,–,7.70,–,–
CCc1c(C)nc(O)c(N(C)C)c1C(=O)c1ccc(OC)c(C)c1,200,–,–,7.15,4.00,–,–,–,–,–,–,4.00,–,–,5.80,–,–
CCc1c(C)nc(O)c(N(C)C)c1Cc1cccc(Cl)c1,20000,–,–,8.30,7.10,–,–,–,–,–,–,5.80,–,–,7.40,–,–
CCc1c(C)nc(O)c(N(C)C)c1C(=O)c1cccs1,6310,–,–,8.00,5.40,–,–,–,–,–,–,4.00,–,–,6.51,–,–
C=Cc1cccc(C(=O)c2c(CC)c(C)nc(O)c2N(C)C)c1,12600,–,–,8.70,6.20,–,–,–,–,–,–,6.10,–,–,7.52,–,–
Cc1ccnc2c1NC(=O)c1cccnc1N2C1CC1 [NEVIRAPINE],–,7.70,6.30,7.52,5.00,6.51,6.51,6.89,6.72,7.40,7.30,4.00,–,7.40,–,–,–
CCOC(=O)/C=C/c1cccc(C(=O)c2c(CC)c(C)nc(O)c2N(C)C)c1,3160,–,–,8.52,6.82,–,–,–,–,–,–,6.82,–,–,8.00,–,–
CCc1c(C)nc(O)c(N(C)C)c1Cc1cccc(OC)c1,12600,–,–,8.40,6.49,–,–,–,–,–,–,6.51,–,–,7.00,–,–
CCc1c(C)nc(O)c(N(C)C)c1C(=O)c1cc(Cl)cc(Cl)c1,5010,7.22,7.40,8.70,7.52,8.00,8.10,6.20,8.00,6.82,8.00,6.51,6.30,8.52,8.00,8.00,–
CCc1c(C)nc(O)c(N(C)C)c1Cc1cccnc1,6310,–,–,8.00,6.00,–,–,–,–,–,–,5.40,–,–,6.41,–,–
CCc1c(C)nc(O)c(N(C)C)c1C(=O)c1cccc(CC#N)c1,31600,–,–,9.00,6.92,–,–,–,–,–,–,6.00,–,–,8.22,–,–
CCc1c(C)nc(O)c(N(C)C)c1C(=O)c1ccc(C)o1,10000,–,–,8.00,5.80,–,–,–,–,–,–,4.30,–,–,6.60,–,–
CCc1c(C)nc(O)c(N(C)C)c1Cc1cc(F)cc(F)c1,7940,–,–,8.00,7.00,–,–,–,–,–,–,6.30,–,–,7.52,–,–
CCc1c(C)nc(O)c(N(C)C)c1Cc1cc(Cl)cc(Cl)c1,3980,6.30,6.70,8.10,6.80,–,7.30,6.15,–,6.30,–,6.20,6.51,–,7.70,–,–
CCc1c(C)nc(O)c(N(C)C)c1C(=O)c1cc(Br)cs1,10000,–,–,8.52,6.20,–,–,–,–,–,–,5.00,–,–,7.00,–,–
CCc1c(C)nc(O)c(N(C)C)c1C(=O)c1cccc(Br)c1,12600,7.00,7.15,8.70,6.82,8.00,7.70,6.59,8.30,6.01,8.30,6.10,7.15,8.52,7.70,8.15,–
CCc1c(C)nc(O)c(N(C)C)c1C(=O)c1cccc(C=O)c1,2510,–,–,8.10,5.90,–,–,–,–,–,–,5.00,–,–,6.92,–,–
CCc1c(C)nc(O)c(N(C)C)c1C(=O)c1cccc([N+](=O)[O-])c1,39600,–,–,8.70,6.70,–,–,–,–,–,–,5.50,–,–,7.70,–,–
CCc1c(C)nc(O)c(N(C)C)c1C(=O)c1cccc(-c2cccnc2)c1,126,–,–,8.22,5.00,–,–,–,–,–,–,5.00,–,–,7.30,–,–
CCc1c(C)[nH]c(=O)c(N(C)C)c1Cc1cc(C)cc(C)c1,12600,–,–,8.10,7.00,8.00,7.30,–,–,6.10,–,6.60,–,–,7.52,7.22,7.40
